From ChEMBL document CHEMBL1122835, “Synthesis and pharmacology of the potent angiotensin-converting enzyme inhibitor N-[1(S)-(ethoxycarbonyl)-3-phenylpropyl]-(S)-alanyl-(S)-pyroglutamic acid” (J Med Chem, 1985)

Assays:
[1] = Half life was determined; assay type: ADME; settings: rat
In short: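 Rats anesthetized with pentobarbital/barbital received a single iv dose, 0.2 or 0.08 mg/kg. AI 0.3 μg/kg iv given at 5 min, then every 10 min for 210 min. Half-life = time for the AI pressor response to fall to 50% of its peak inhibition.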

Canis familiaris [2] = assay: Effect on pressor response of angiotensin I in anesthetized dog, dose 0.9 mg/kg administered intravenously; assay type: functional, Canis lupus familiaris; settings: route intravenous
In short: (§1)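 Mongrel dogs, 7.3–15.5 kg, anesthetized with barbital/pentobarbital iv, tracheotomized and vagotomized, n = 4. Cumulative iv doses in saline (0.2 mL/kg) spaced 30 min apart. AI and AII 1 μg/kg iv challenges given after each dose; the second pre-dose set served as control.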

Canis familiaris [3] = assay: Effect on pressor response of angiotensin I in conscious dog at 60-65 min, dose 0.5 mg/kg administered orally; assay type: functional, Canis lupus familiaris; settings: route oral
In short: (§2)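 Conscious fasted mongrel dogs of both sexes, 6.8–15.3 kg, with femoral cannulas. Drug given orally in 0.25% methylcellulose with 3% glycerin (2 mL/kg), n = 4 per dose. AI 0.3, AII 0.1 and NE 1 μg/kg iv challenges. The second pre-dose set served as control; response measured at 60–65 min post-dose.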

Canis familiaris [4] = assay: Effect on pressor response of angiotensin I in conscious dog at 60-65 min, dose 2 mg/kg administered orally; assay type: functional, Canis lupus familiaris; settings: route oral; in short: as §2
Canis familiaris [5] = assay: Effect on pressor response of angiotensin II in anesthetized dog, dose 0.3 mg/kg administered intravenously; assay type: functional, Canis lupus familiaris; settings: route intravenous; in short: as §1
Canis familiaris [6] = assay: Effect on pressor response of angiotensin II in conscious dog at 60-65 min, dose 0.5 mg/kg administered orally; assay type: functional, Canis lupus familiaris; settings: route oral; in short: as §2
Canis familiaris [7] = assay: Effect on pressor response of angiotensin II in conscious dog at 60-65 min, dose 1 mg/kg administered orally; assay type: functional, Canis lupus familiaris; settings: route oral; in short: as §2
Canis familiaris [8] = assay: Effect on pressor response of angiotensin II in conscious dog at 60-65 min, dose 2 mg/kg administered orally; assay type: functional, Canis lupus familiaris; settings: route oral; in short: as §2
Rattus norvegicus [9] = assay: Percent change was determined in bradykinin depressor response in anesthetized normotensive rat, administered intravenously at dose 0.010 mg/kg; assay type: functional; settings: dose 0.01 mg/kg; route intravenous
In short: (§3)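 Male Charles River CD rats (380–500 g), pentobarbital Na 15 mg/kg plus barbital 220 mg/kg ip, tracheotomized, femoral artery/vein cannulated, kept at 37 °C. Control bradykinin 1 μg/kg iv depressor response, separate from angiotensin tests; drug iv in 0.9% saline (1 mL/kg, free base) 10 min later, Bk 5 min after each cumulative dose (0.0033–0.27 mg/kg). Maximum fall in arterial pressure versus control response; N = 8.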

Rattus norvegicus [10] = assay: Percent change was determined in bradykinin depressor response in anesthetized normotensive rat, administered intravenously at dose 0.030 mg/kg; assay type: functional; settings: dose 0.03 mg/kg; route intravenous; in short: as §3
Rattus norvegicus [11] = assay: Percent decrease in angiotensin I pressor response was measured in rat, administered intravenously at dose 0.010 mg/kg; assay type: functional; settings: dose 0.01 mg/kg; route intravenous
In short: (§4)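 Anesthetized (pentobarbital Na 15 mg/kg + barbital 220 mg/kg ip), tracheotomized male Charles River CD rats, 380–500 g, femoral cannulas, heated board at 37 °C. Control pressor responses to angiotensin I 0.3 μg/kg then angiotensin II 0.1 μg/kg iv; drug iv in 0.9% saline (free base), AI and AII repeated at 5-min intervals, cumulative 0.01–0.81 mg/kg. Peak arterial pressure rise versus control.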

Rattus norvegicus [12] = assay: Percent decrease in angiotensin I pressor response was measured in rat, administered intravenously at dose 0.090 mg/kg; assay type: functional; settings: dose 0.09 mg/kg; route intravenous; in short: as §4
Rattus norvegicus [13] = assay: Percent decrease in angiotensin I pressor response was measured in rat, administered intravenously at dose 0.81 mg/kg; assay type: functional; settings: route intravenous; in short: as §4
Rattus norvegicus [14] = assay: Hypotensive activity was determined in low-sodium treated rat, dose 10 mg/kg administered orally at 2 hr; assay type: functional; settings: route oral
In short: (§5)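 Male CD rats, 11 weeks old, kept on a sodium-deficient diet for 3 weeks and fasted overnight, were dosed orally with aqueous solutions (5 mL/kg), water as control. Systolic pressure measured by tail cuff at the stated post-dose time. ANOVA with Duncan's test.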

Rattus norvegicus [15] = assay: Hypotensive activity was determined in low-sodium treated rat, dose 3 mg/kg administered orally at 2 hr; assay type: functional; settings: route oral; in short: as §5
Rattus norvegicus [16] = assay: Hypotensive activity was determined in low-sodium treated rat, dose 30 mg/kg administered orally at 2 hr; assay type: functional; settings: route oral; in short: as §5
Rattus norvegicus [17] = assay: Decrease in systolic blood pressure of Spontaneous Hypertensive Rats (SHR) pretreated with hydrochlorothiazide upon oral administration at 3 mm/kg; assay type: functional, Artery
In short: (§6)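 Male SHR, 13 weeks old, given HCTZ 25 mg/kg po in 0.25% methylcellulose daily for 3 days. Drug given orally in water (5 mL/kg) 1 h after the third dose. Tail-cuff systolic pressure and pulse-count heart rate taken 1.5 h later after 20 min warming at 38 °C. ANOVA with Duncan's test; ED30 by linear regression.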

Rattus norvegicus [18] = assay: Decrease in systolic blood pressure of Spontaneous Hypertensive Rats (SHR) pretreated with hydrochlorothiazide upon oral administration at 30 mm/kg; assay type: functional, Artery; in short: as §6
Rattus norvegicus [19] = assay: Change in heart rate was determined in renal hypertensive rat, administered orally at a dose 100 mg/kg; assay type: functional; settings: route oral
In short: (§7)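 Renal hypertensive rats were prepared by clipping the left renal artery (0.22-mm clip) in 4-week-old male CD rats and held 6 weeks. Overnight-fasted rats were dosed orally with aqueous solution (5 mL/kg), water as control. Tail-cuff systolic pressure and heart rate measured 2 h post-dose. ANOVA with Duncan's test; ED30 by linear regression.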

Rattus norvegicus [20] = assay: Change in heart rate was determined in renal hypertensive rat, administered orally at a dose 10 mg/kg; assay type: functional; settings: route oral; in short: as §7
Rattus norvegicus [21] = assay: Change in heart rate was determined in renal hypertensive rat, administered orally at a dose 3 mg/kg; assay type: functional; settings: route oral; in short: as §7
Rattus norvegicus [22] = assay: Effect on vasopressor response caused by angiotensin I (AI) in anesthetized normotensive rat, administered intravenously at dose 0.010 mg/kg; assay type: functional; settings: dose 0.01 mg/kg; route intravenous
In short: (§8)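 Male Charles River CD rats, 380–500 g, anesthetized with pentobarbital Na 15 mg/kg plus barbital 220 mg/kg ip, held at 37 °C. Femoral artery pressure recorded. AI 0.3 μg/kg and AII 0.1 μg/kg given iv as challenges. Cumulative iv drug in saline, 0.01–0.81 mg/kg, each dose followed by AI/AII challenges at 5-min intervals. ED50 = 50% change from control response, by linear regression.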

Rattus norvegicus [23] = assay: Effect on vasopressor response caused by angiotensin I (AI) in anesthetized normotensive rat, administered intravenously at dose 0.030 mg/kg; assay type: functional; settings: dose 0.03 mg/kg; route intravenous; in short: as §8
Rattus norvegicus [24] = assay: Effect on vasopressor response caused by angiotensin I (AI) in anesthetized normotensive rat, administered intravenously at dose 0.81 mg/kg; assay type: functional; settings: route intravenous; in short: as §8
Rattus norvegicus [25] = assay: Activity against the bradykinin Response in anesthetized normotensive rat, administered intravenously at dose 0.0033 mg/kg; assay type: functional; settings: route intravenous
In short: (§9)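 Anesthetized (pentobarbital/barbital ip) male Charles River CD rats, 380–500 g, kept at 37 °C. Femoral artery blood pressure recorded. Control depressor response to bradykinin 1 μg/kg iv, then cumulative iv drug in 0.9% saline (1 mL/kg), 0.0033–0.27 mg/kg. Bk challenge 5 min after each dose. ED50 = dose giving a 50% change from control, by linear regression; N = 8.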

Rattus norvegicus [26] = assay: Activity against the bradykinin Response in anesthetized normotensive rat, administered intravenously at dose 0.090 mg/kg; assay type: functional; settings: dose 0.09 mg/kg; route intravenous; in short: as §9

CCOC(=O)[C@H](CCc1ccccc1)N[C@@H](C)C(=O)N1C(=O)CC[C@H]1C(=O)O
half-life [1]: 120 min
Blood pressure (Canis familiaris [2]): 28 mmHg
Blood pressure (Canis familiaris [3]): 47 mmHg
Blood pressure (Canis familiaris [4]): 8 mmHg
Blood pressure (Canis familiaris [5]): 68 mmHg
Blood pressure (Canis familiaris [6]): 48 mmHg
Blood pressure (Canis familiaris [7]): 48 mmHg
Blood pressure (Canis familiaris [8]): 40 mmHg
Change (Rattus norvegicus [9]): 61%
Change (Rattus norvegicus [10]): 69%
Decrease (Rattus norvegicus [11]): 6%
Decrease (Rattus norvegicus [12]): 31%
Decrease (Rattus norvegicus [13]): 92%
Activity (Rattus norvegicus [14]): 148 mmHg
Activity (Rattus norvegicus [15]): 154 mmHg
Activity (Rattus norvegicus [16]): 135 mmHg
Blood pressure (Rattus norvegicus [17]): 211 mmHg
Blood pressure (Rattus norvegicus [18]): 190 mmHg
Heart rate (Rattus norvegicus [19]): 454 beats min-1
Heart rate (Rattus norvegicus [20]): 438 beats min-1
Heart rate (Rattus norvegicus [21]): 460 beats min-1
Response (Rattus norvegicus [22]): 45 mmHg
Response (Rattus norvegicus [23]): 39 mmHg
Response (Rattus norvegicus [24]): 4 mmHg
Response (Rattus norvegicus [25]): -44 mmHg
Response (Rattus norvegicus [26]): -61 mmHg
